Compounds with a hit are over-represented: about 2.6% of the library has one in this group of screens.
Mdm2 ligase inh: blocks human Mdm2 ubiquitin ligase activity; Q00987; cell-based MDM2 ubiquitination luciferase reporter, 2 h; 0 = plate control, 100 = twice control, blank-subtracted; signal enhancement, % at 5 µM; 0.11% of 210,000 active; AID 1230;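 active = signal enhancement of 30% or more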;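 note: luminescence tracks abundance of the self-degrading MDM2-luciferase fusion protein; higher signal means inhibition of MDM2 E3 ligase activity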
Target sequence (Q00987 whole entry, looked up, the tested form may be a part): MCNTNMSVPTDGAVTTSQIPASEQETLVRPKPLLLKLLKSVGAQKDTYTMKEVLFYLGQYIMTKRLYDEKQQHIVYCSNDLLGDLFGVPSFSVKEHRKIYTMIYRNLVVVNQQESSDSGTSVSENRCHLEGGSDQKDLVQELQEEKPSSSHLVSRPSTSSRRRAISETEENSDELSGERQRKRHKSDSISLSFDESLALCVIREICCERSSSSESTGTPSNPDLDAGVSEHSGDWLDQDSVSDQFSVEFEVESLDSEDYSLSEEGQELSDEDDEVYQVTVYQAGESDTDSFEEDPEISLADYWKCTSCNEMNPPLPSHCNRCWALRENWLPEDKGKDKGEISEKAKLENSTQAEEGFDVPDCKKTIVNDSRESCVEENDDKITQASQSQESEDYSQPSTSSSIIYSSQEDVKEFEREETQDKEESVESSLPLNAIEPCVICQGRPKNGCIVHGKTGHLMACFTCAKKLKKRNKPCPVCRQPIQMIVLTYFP
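Assay system: stable mammalian line carrying autodegrading MDM2–luciferase fusion reporter; Input: 2000 cells in each well; Compound dosing: single-point 5 µM; Schedule: 2 h compound exposure at 37 °C; Signal: SteadyLite luciferase luminescence after 15 min room-temperature reagent incubation; Evaluation: % luminescence enhancement versus blank-corrected plate control mean; Benchmarks: plate controls and plate blanks.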
HSV replic up: HSV replication enhancement; maximum fold increase; 0.005% of 220,000 active; AID 1956; HSV replication augmentation in cells, fold increase; in the data active = maximum fold increase above about 1.5; inconclusive = no clear call, values can overlap the other calls; tested in PC3 cells
Rad51 HR inh: blocks human Rad51 in homologous recombination; Q06609; hRad51 DNA strand exchange, fluorescence dequenching; inhibition, % at 10 µM; 0.085% of 200,000 active;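 active = inhibition above 40% at the single screening dose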
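material = hRad51 filaments on single-stranded DNA | timing = filaments 15 min 37 °C, then compound 30 min | signal = FRET fluorescence dequenching, excitation 485 nm, emission 520 nm | benchmarks = control wells and blank wells on each plate | evaluation = percent inhibition relative to plate controls and blanks | compound = 10 µM final, single point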
HSF1 activator: increases HSF-1 driven luciferase reporter signal; NIH3T3-HGL HSF-1 luciferase reporter, MG132, 8 h; 100% = twice DMSO control signal; activation, % at 9 µM; 1.7% of 300,000 active; AID 504408;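 active = mean replicate activation of at least 50% with a set share of replicates each reaching 50%; inconclusive = only one of those two conditions met; inactive = mean below 50% and too few replicates reaching it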
HSF1 inh: HSF1 inhibition; NIH3T3-HGL HSE-luciferase, MG132-induced, luminescence 8 h; stronger effect = lower value; activity change, negative = inhibition, % at 7.5 µM (by protocol); 0.77% of 300,000 active; AID 2098;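 active = more than half of replicate wells show activity change below -50%, luminescence cut by over half; inconclusive = some wells, but at most half, below -50%; inactive = no replicate well below -50%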;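 note: luciferase reports HSF-1 transcriptional activity via heat shock element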
Hsp70 act: switches on Hsp70 transcription. HeLa Hsp70 promoter luciferase reporter, luminescence; scaled: vehicle 0, proteasome-inhibitor control 100%. activation, % at 10 µM. 0.04% of 200,000 active. AID 1203;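 active = activation above the mean across all tested compounds plus 3 SD, cutoff set per campaign, cut at about 5.5% in these data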
Hits are given with their value; 0 = inactive; ? = inconclusive; - = no result shown.

SMILES	Mdm2 ligase inh	HSV replic up	Rad51 HR inh	HSF1 activator	HSF1 inh	Hsp70 act
c1ccc2c(c1)OCC(c1csc3ncnc(N4CCOCC4)c13)O2 (configuration not stated)	0	0	0	0	-57	0
Nc1nc(CSc2nc3ccccc3s2)nc(Nc2ccccc2)n1	0	0	0	58.1	0	0
CN(Cc1ccccc1)C(=O)c1ccc(NC(=O)C2=CSCCO2)cc1	-	-	-	0	0	-
COc1ccc(-c2cc(C(F)(F)F)nc(S(=O)(=O)CCCC(=O)Nc3cc(C)on3)n2)cc1OC	0	0	0	223.3	0	0
COc1ccccc1NC(=O)CN1CCN(CC(=O)Nc2ccccc2Cl)CC1	-	-	-	243	0	-
Cn1cc(CCNC(=O)CC2C(=O)NCCN2CC(c2ccccc2)c2ccccc2)cn1 (configuration not stated)	0	0	0	0	0	-
CCC(=O)OCCNc1cc(Sc2nc3ccccc3s2)c2nonc2c1[N+](=O)[O-]	0	0	0	85	0	0
CC(CCc1ccccc1)NC(=O)CCNS(=O)(=O)c1ccccc1 (configuration not stated)	-	-	-	0	0	-
Cc1ccc(S(=O)(=O)Nc2cccc3cccnc23)c([N+](=O)[O-])c1	-	-	-	220	0	-
Oc1ccccc1/C=N/NC(=S)NC1CC2CCC1C2 (configuration not stated)	0	0	0	0	0	-
COCCNc1nc(-c2cc3ccccc3o2)cs1	0	0	0	56.4	0	0
N=C1S/C(=C\c2ccco2)C(=O)N1c1nccs1	0	0	0	97.8	0	0
COc1cccc(-n2nc(-c3ccnn3-c3ccccc3)c(=O)n(C)c2=O)c1	0	0	0	0	0	0
COc1cccc(-c2nnn(CC(=O)N3CCCCC3)n2)c1	-	-	-	0	0	-
COc1ccc(C2C(C(N)=O)=C(C)Nc3nc(CCCO)nn32)cc1OC (configuration not stated)	-	-	-	0	0	-
Cc1ccc(C)c(OCCC(=O)OCC(=O)N2CCN(S(=O)(=O)c3ccc(Cl)cc3)CC2)c1	-	-	-	0	?	-
CN(C(=O)CN1C(=O)S/C(=C\c2ccccc2)C1=O)C1CCS(=O)(=O)C1 (configuration not stated)	-	-	-	0	-86	-
Cc1ccc(-n2nnnc2-c2nc3ccccc3s2)cc1	0	0	0	0	0	0
Cc1ccc(C(=O)CSc2nc(O)cc(=O)[nH]2)cc1C	-	-	-	0	0	-
Cc1ccccc1NC(=O)c1ccc2c(c1)OCCO2	0	0	0	0	-65.5	0
Cc1cc(C2=NNC(=NC3CC3)SC2)c(C)n1-c1ccccc1F	0	0	0	0	-68	0
CC1(C)CC(=O)c2ccc(OCc3ccc([N+](=O)[O-])cc3)cc2O1	0	0	0	70.4	0	-
COc1ccc(CCNC(=O)c2nnn(-c3ccc4c(c3)OCCO4)c2N)cc1OC	0	0	0	0	-76.1	0
CCn1ccnc1CNC(=O)CC1C(=O)NCCN1CC(c1ccccc1)c1ccccc1 (configuration not stated)	0	0	-	0	0	0
Nc1c(C(=O)c2ccc(Cl)cc2)sc2nsc(SCCN3CCOCC3)c12	0	?	0	0	0	-
SMILES	Mdm2 ligase inh	HSV replic up	Rad51 HR inh	HSF1 activator	HSF1 inh	Hsp70 act
CC(=O)c1coc2c1cc(O)c1ccccc12	0	0	0	0	0	0
COc1cc(SC)ccc1C(=O)Nc1ccc(C)cc1	0	0	0	55	0	0
CC(=O)N1CCC2(CC1)C/C(=N\NC(=S)Nc1ccccc1F)c1cc(O)ccc1O2	0	0	0	0	-52	0
O=C(CCCCCNC(=O)N1CCn2c1nc1ccccc12)NCc1ccc(Cl)cc1	-	-	-	50.9	0	-
COc1cc(OC)cc(C(=O)NC(=S)Nc2nc(-c3cc4ccccc4o3)cs2)c1	-	0	0	0	0	-
Cc1cccc(C(=O)NCCC(=O)Nc2ccc(F)c([N+](=O)[O-])c2)c1	-	-	-	0	0	-
NS(=O)(=O)c1ccc(CNC(=O)CCSCCC(=O)NCc2ccc(S(N)(=O)=O)cc2)cc1	0	0	0	0	0	0
NS(=O)(=O)c1ccc(CCNC(=O)c2cc(-c3ccc(Br)cc3)nc3ccccc23)cc1	0	0	0	0	0	0
Cn1c(/C=N/Nc2nc3ccccc3[nH]2)nc2ccccc21	0	0	0	0	0	0
COc1ccc(CCNC(=O)/C=C\c2ccccc2)cc1OC	0	0	0	0	0	0
Cc1c(Cl)cccc1NC(=S)NCC(c1cccnc1)N(C)C (configuration not stated)	0	0	0	0	0	0
CC1(C)CCC23CC[C@]4(C)C(OC2=O)(C3C1)[C@H]1O[C@H]1C1[C@@]2(C)CC[C@@H](O)C(C)(C)C2CC[C@]14C (some centres not stated)	-	0	0	-	-	-
Cn1ccnc1SCC(=O)c1ccc2ccccc2c1	0	0	0	212.6	0	0
CCN1CCN(c2ccc(N3CCN(S(=O)(=O)c4cc([N+](=O)[O-])ccc4C)CC3)nn2)CC1	-	-	-	0	0	-
CCCC(=O)Nc1cccc(NC(=O)c2cccc([N+](=O)[O-])c2C)c1	0	0	0	0	-70.8	0
CN(CC(=O)Nc1ccc(Cl)c(Cl)c1)Cc1nnc(-c2ccc(F)cc2)o1	-	0	-	0	0	0
Cc1cc2ccccn2c1C(=O)c1ccc([N+](=O)[O-])o1	0	0	0	0	0	0
CCN(C(=O)CSc1nc2cc(C(=O)OC)ccc2c(=O)n1Cc1ccco1)c1cccc(C)c1	0	0	0	143.1	0	0
COc1ccc2cc(C(=O)N3CCc4ccccc43)[nH]c2c1	-	-	-	52	0	-
CNC(=O)C1C(=S)NC(N)=C(C#N)C1c1ccccc1 (configuration not stated)	0	0	0	0	-72.2	0
O=c1nc(/C=C/c2cc([N+](=O)[O-])ccc2Cl)cc(C(F)(F)F)[nH]1	0	0	0	75	0	0
Nc1ccc(-c2cnc[nH]2)cc1[N+](=O)[O-]	0	0	0	0	0	-
CN(C)CCNc1nc2sc3c(c2c(=O)n1-c1ccc(F)cc1)CCCCC3	0	0	0	0	0	-
